# Test results published in ChEMBL document CHEMBL3774372, “Design, physico-chemical properties and biological evaluation of some new N-[(phenoxy)alkyl]- and N-{2-[2-(phenoxy)ethoxy]ethyl}aminoalkanols as anticonvulsant agents” (Bioorg Med Chem, 2016).
# Key:
# [1] = target: Muscarinic acetylcholine receptor M5 (Homo sapiens, UniProt P08912); assay: Displacement of [3H]4-DAMP from human recombinant muscarinic M5 receptor expressed in CHO cells; format: cell-based
# Rattus norvegicus [2] = assay: Neurotoxicity in rat at 30 mg/kg, ip after […] by rotarod test; format: toxicity, organism-based; conditions: in vivo
# Rattus norvegicus [3] = assay: Neurotoxicity in rat at 30 mg/kg, ip after 0.5 hrs by rotarod test; format: toxicity, organism-based; conditions: in vivo
# Rattus norvegicus [4] = assay: Neurotoxicity in rat at 30 mg/kg, ip after 1 hr by rotarod test; format: toxicity, organism-based; conditions: in vivo
# Rattus norvegicus [5] = assay: Neurotoxicity in rat at 30 mg/kg, ip after 2 hrs by rotarod test; format: toxicity, organism-based; conditions: in vivo
# Rattus norvegicus [6] = assay: Neurotoxicity in rat at 30 mg/kg, ip after 4 hrs by rotarod test; format: toxicity, organism-based; conditions: in vivo
# Rattus norvegicus [7] = assay: Neurotoxicity in rat at 30 mg/kg, po after […] by rotarod test; format: toxicity, organism-based; conditions: in vivo
# Rattus norvegicus [8] = assay: Neurotoxicity in rat at 30 mg/kg, po after 0.5 hrs by rotarod test; format: toxicity, organism-based; conditions: in vivo
# Rattus norvegicus [9] = assay: Neurotoxicity in rat at 30 mg/kg, po after 1 hr by rotarod test; format: toxicity, organism-based; conditions: in vivo
# Rattus norvegicus [10] = assay: Neurotoxicity in rat at 30 mg/kg, po after 2 hrs by rotarod test; format: toxicity, organism-based; conditions: in vivo
# Rattus norvegicus [11] = assay: Neurotoxicity in rat at 30 mg/kg, po after 4 hrs by rotarod test; format: toxicity, organism-based; conditions: in vivo
# Mus musculus [12] = assay: Neurotoxicity in mouse at 20 mg/kg, ip after […] by rotarod test; format: toxicity, organism-based; conditions: in vivo
# Mus musculus [13] = assay: Neurotoxicity in mouse at 40 mg/kg, ip after 4 hrs by rotarod test; format: toxicity, organism-based; conditions: in vivo
# Mus musculus [14] = assay: Neurotoxicity in mouse at 40 mg/kg, ip after 2 hrs by rotarod test; format: toxicity, organism-based; conditions: in vivo
# Mus musculus [15] = assay: Neurotoxicity in mouse at 40 mg/kg, ip after […] by rotarod test; format: toxicity, organism-based; conditions: in vivo
# Mus musculus [16] = assay: Neurotoxicity in mouse at 40 mg/kg, ip after 1 hr by rotarod test; format: toxicity, organism-based; conditions: in vivo
# Mus musculus [17] = assay: Neurotoxicity in mouse at 20 mg/kg, ip after 0.5 hrs by rotarod test; format: toxicity, organism-based; conditions: in vivo
# Mus musculus [18] = assay: Neurotoxicity in mouse at 20 mg/kg, ip after 1 hr by rotarod test; format: toxicity, organism-based; conditions: in vivo
# Mus musculus [19] = assay: Neurotoxicity in mouse at 20 mg/kg, ip after 2 hrs by rotarod test; format: toxicity, organism-based; conditions: in vivo
# Mus musculus [20] = assay: Neurotoxicity in mouse at 20 mg/kg, ip after 4 hrs by rotarod test; format: toxicity, organism-based; conditions: in vivo
# Mus musculus [21] = assay: Neurotoxicity in mouse at 30 mg/kg, ip after 4 hrs by rotarod test; format: toxicity, organism-based; conditions: in vivo
# Procedure, shortened: (§1)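 Mice were dosed ip with compound suspended in 0.5% methylcellulose. Rotarod: a 1 in. knurled rod turning at 6 rpm. Neurotoxicity was scored as failure to stay on the rod for at least 1 min in each of three trials. Results are given as the number of animals affected out of the number tested.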
# Mus musculus [22] = assay: Neurotoxicity in mouse at 100 mg/kg, ip after 0.5 hrs by rotarod test; format: toxicity, organism-based; conditions: in vivo; procedure, shortened: as §1
# Mus musculus [23] = assay: Neurotoxicity in mouse at 300 mg/kg, ip after 0.5 hrs by rotarod test; format: toxicity, organism-based; conditions: in vivo; procedure, shortened: as §1
# Mus musculus [24] = assay: Anticonvulsant activity in ip dosed mouse assessed as protection against maximal electric shock-induced seizures measured after […]; format: functional
# Mus musculus [25] = assay: Anticonvulsant activity in ip dosed mouse assessed as protection against subcutaneous pentylenetetrazol-induced seizures measured after […]; format: functional
# [26] = Neurotoxicity in ip dosed mouse after […] by rotarod test; format: toxicity, organism-based; conditions: in vivo
# Rattus norvegicus [27] = assay: Toxicity in pilocarpine-induced status epilepticus Sprague-Dawley rat assessed as death at 100 mg/kg, ip after […]; format: organism-based; conditions: in vivo
# Vibrio harveyi [28] = assay: Mutagenicity in Vibrio harveyi BB7 assessed as number of colonies after 48 hrs (reference value: 13 to 14 no_unit); format: ADME, organism-based; conditions: in vivo
# Procedure, shortened: (§2)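 Vibrio harveyi mutagenicity test: test compound was added to exponentially growing cultures (A600 = 0.1, 30 °C) and grown to OD600 0.3–0.4. Then 5 × 10^6 cells were plated on BOSS agar with neomycin (final 100 µg/mL) and incubated 48 h at 30 °C. Neomycin-resistant colonies were counted. Triplicate; controls were water, DMSO and NQNO 40 ng/mL.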
# Vibrio harveyi [29] = assay: Mutagenicity in Vibrio harveyi BB7X assessed as number of colonies after 48 hrs (reference value: 15 to 16 no_unit); format: ADME, organism-based; conditions: in vivo; procedure, shortened: as §2
# Vibrio harveyi [30] = assay: Mutagenicity in Vibrio harveyi BB7M assessed as number of colonies after 48 hrs (reference value: 13 to 14 no_unit); format: ADME, organism-based; conditions: in vivo; procedure, shortened: as §2
# Vibrio harveyi [31] = assay: Mutagenicity in Vibrio harveyi BB7XM assessed as number of colonies after 48 hrs (reference value: 14 no_unit); format: ADME, organism-based; conditions: in vivo; procedure, shortened: as §2
# Vibrio harveyi [32] = assay: Antimutagenic activity against Vibrio harveyi BB7 assessed as inhibition of NQNO-induced mutagenicity after 48 hrs; format: functional
# Procedure, shortened: (§3)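 V. harveyi cultures grown exponentially to A600 0.1 at 30 °C, exposed to test compound for 15 min, then to NQNO, and grown on to A600 0.3–0.4. 5 × 10⁶ cells plated on BOSS agar with neomycin (100, final). Neomycin-resistant colonies counted after 48 h at 30 °C. Result given as % inhibition of NQNO mutagenicity; three independent repeats.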
# Vibrio harveyi [33] = assay: Antimutagenic activity against Vibrio harveyi BB7M assessed as inhibition of NQNO-induced mutagenicity after 48 hrs; format: functional; procedure, shortened: as §3
# Vibrio harveyi [34] = assay: Antimutagenic activity against Vibrio harveyi BB7XM assessed as inhibition of NQNO-induced mutagenicity after 48 hrs; format: functional; procedure, shortened: as §3
# [35] = Retention time of the compound in mouse liver microsomes at 20 uM preincubated for 15 mins followed by addition of NADPH-regenerating system measured after 5 to 90 mins by […] analysis; format: ADME
# Procedure, shortened: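 Mouse liver microsomes (0.4 mg/mL) with test compound (20 µM) in 100 mM potassium phosphate, pH 7.4, were preincubated 15 min at 37 °C. An NADPH-regenerating system was then added and incubation ran 5–90 min at 37 °C. Levallorphan (20 µM) served as internal standard, and reactions were quenched with perchloric acid. The supernatant was analysed by UPLC/MS. Duplicate incubations.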
# in vitro [36] = conditions: mouse, liver microsomes
# in vitro [37] = conditions: mouse, liver microsomes; remark: listed apart in the source
# [38] = Displacement of [3H]alpha,beta-MeATP from rat urinary bladder P2X receptor
# Mus musculus [39] = assay: Neurotoxicity in mouse at 30 mg/kg, ip after 2 hrs by rotarod test; format: toxicity, organism-based; conditions: in vivo
# Mus musculus [40] = assay: Neurotoxicity in mouse at 30 mg/kg, ip after 0.5 hrs by rotarod test; format: toxicity, organism-based; conditions: in vivo; procedure, shortened: as §1
# Sequence of Muscarinic acetylcholine receptor M5 (P08912 whole entry): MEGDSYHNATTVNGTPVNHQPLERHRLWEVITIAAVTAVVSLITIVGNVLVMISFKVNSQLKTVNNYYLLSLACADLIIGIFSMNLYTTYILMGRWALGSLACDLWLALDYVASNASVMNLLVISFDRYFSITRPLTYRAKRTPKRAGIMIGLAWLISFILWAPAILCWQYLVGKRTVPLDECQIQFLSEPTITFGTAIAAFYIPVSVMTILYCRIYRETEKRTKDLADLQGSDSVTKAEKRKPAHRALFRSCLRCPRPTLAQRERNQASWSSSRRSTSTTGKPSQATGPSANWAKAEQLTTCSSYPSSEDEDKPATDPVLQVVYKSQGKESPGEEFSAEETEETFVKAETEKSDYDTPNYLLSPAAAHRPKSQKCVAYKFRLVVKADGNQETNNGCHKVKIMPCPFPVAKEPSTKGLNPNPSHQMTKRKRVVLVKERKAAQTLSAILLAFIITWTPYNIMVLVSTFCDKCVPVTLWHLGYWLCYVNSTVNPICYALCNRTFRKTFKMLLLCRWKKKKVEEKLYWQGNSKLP
smiles,measurement,setting,value
C[N+]1(C)CCC(OC(=O)C(c2ccccc2)c2ccccc2)CC1 [4-DAMP],IC50,[1],0.32 nM
Cc1cccc(C)c1OCCOCCN[C@@H](C)CO,Activity,Rattus norvegicus [2],Non-toxic
same,Activity,Rattus norvegicus [3],Non-toxic
same,Activity,Rattus norvegicus [4],Non-toxic
same,Activity,Rattus norvegicus [5],Non-toxic
same,Activity,Rattus norvegicus [6],Non-toxic
same,Activity,Rattus norvegicus [7],Non-toxic
same,Activity,Rattus norvegicus [8],Non-toxic
same,Activity,Rattus norvegicus [9],Non-toxic
same,Activity,Rattus norvegicus [10],Non-toxic
same,Activity,Rattus norvegicus [11],Non-toxic
same,Activity,Mus musculus [12],Non-toxic
same,Activity,Mus musculus [13],Non-toxic
same,Activity,Mus musculus [14],Non-toxic
same,Activity,Mus musculus [15],Toxic
same,Activity,Mus musculus [16],Non-toxic
same,Activity,Mus musculus [17],Non-toxic
same,Activity,Mus musculus [18],Non-toxic
same,Activity,Mus musculus [19],Non-toxic
same,Activity,Mus musculus [20],Non-toxic
same,Activity,Mus musculus [21],Non-toxic
same,Activity,Mus musculus [22],Toxic
same,Activity,Mus musculus [23],Toxic
same,ED50,Mus musculus [24],11.3 mg/kg
same,ED50,Mus musculus [25],> 43 mg/kg
same,TD50 at […],[26],39.2 mg/kg
same,Activity,Rattus norvegicus [27],Non-toxic
same,Activity,Vibrio harveyi [28],15
same,Activity,Vibrio harveyi [29],22
same,Activity,Vibrio harveyi [30],26
same,Activity,Vibrio harveyi [31],18
same,inhibition (INH),Vibrio harveyi [32],70%
same,inhibition (INH),Vibrio harveyi [33],69%
same,inhibition (INH),Vibrio harveyi [34],5%
same,Retention_time,[35],3.8 min
same,half-life at 20 µM,in vitro [36],37 min
same,microsomal CLint at 20 µM,in vitro [37],47 µL/min/mg
Nc1ncnc2c1ncn2[C@@H]1O[C@H](COP(=O)(O)CP(=O)(O)OP(=O)(O)O)[C@@H](O)[C@H]1O [DIPHOSPHOMETHYLPHOSPHONIC ACID ADENOSYL ESTER],IC50,[38],1.9 nM
Cc1cccc(C)c1OCCOCCN[C@@H](C)CO.Cl,Activity,Rattus norvegicus [2],Non-toxic
same,Activity,Rattus norvegicus [3],Non-toxic
same,Activity,Rattus norvegicus [4],Non-toxic
same,Activity,Rattus norvegicus [5],Non-toxic
same,Activity,Rattus norvegicus [6],Non-toxic
same,Activity,Rattus norvegicus [7],Non-toxic
same,Activity,Rattus norvegicus [8],Non-toxic
same,Activity,Rattus norvegicus [9],Non-toxic
same,Activity,Rattus norvegicus [10],Non-toxic
same,Activity,Rattus norvegicus [11],Non-toxic
same,Activity,Mus musculus [39],Non-toxic
same,Activity,Mus musculus [40],Non-toxic
same,Activity,Mus musculus [21],Non-toxic
same,Activity,Mus musculus [22],Non-toxic
same,Activity,Mus musculus [23],Toxic
